Assay results reported in ChEMBL document CHEMBL1123825, “Synthesis and activity profiles of new dermorphin-(1-4) peptide analogues” (J Med Chem, 1987).
pIC50: −log10 of the molar value. Non-standard residues stand in square brackets, D forms with d. Residues, ends and D or L forms follow the SMILES beside them. ξ: configuration not given here. Met(O) = CS(=O)CC[C@H](N)C(=O)O; ξA = CC(N)C(=O)O; Sar = CNCC(=O)O

Experiments:
[1] = target: Kappa-type opioid receptor (Cavia porcellus, UniProt P41144); experiment: Evaluated for the inhibition of [3H]EKC binding to Opioid receptor kappa 1 of guinea pig brain
Chain of Kappa-type opioid receptor (P41144 whole entry): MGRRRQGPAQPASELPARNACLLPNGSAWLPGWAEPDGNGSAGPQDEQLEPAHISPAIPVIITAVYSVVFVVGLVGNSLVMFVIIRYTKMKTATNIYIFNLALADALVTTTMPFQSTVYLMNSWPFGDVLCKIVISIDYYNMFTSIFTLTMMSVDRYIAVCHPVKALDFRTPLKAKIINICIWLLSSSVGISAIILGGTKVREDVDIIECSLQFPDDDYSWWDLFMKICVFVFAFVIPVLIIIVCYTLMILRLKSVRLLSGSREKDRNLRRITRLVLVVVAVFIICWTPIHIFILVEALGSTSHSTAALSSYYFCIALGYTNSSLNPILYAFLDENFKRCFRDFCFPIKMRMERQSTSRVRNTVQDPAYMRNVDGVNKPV

[2] = system: Mus musculus; experiment: The compound was evaluated for the analgesic activity by tail-flick test after subcutaneous administration in mouse; value ranges from 2.69-17.0; format: functional; conditions: sc
[3] = system: Mus musculus; experiment: The compound was evaluated for the analgesic activity by tail-flick test after icv administration of compound in mouse; value ranges from 12.6-41.7; format: functional
[4] = target: Mu-type opioid receptor (Cavia porcellus, UniProt P97266); experiment: Evaluated for the inhibition of [3H]DAGO binding to mu-receptor of guinea pig brain
Chain of Mu-type opioid receptor (P97266 whole entry): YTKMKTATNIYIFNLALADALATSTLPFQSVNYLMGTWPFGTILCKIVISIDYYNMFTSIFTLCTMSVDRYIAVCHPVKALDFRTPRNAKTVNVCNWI
How it was run: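 Male guinea pig brain minus cerebellum, homogenized in 50 mM Tris (pH 7.4), preincubated 37 °C for 45 min; 18 mg tissue per tube. [3H]DAGO 0.6 nM, 40 min at 25 °C, then GF/B filtration. Nonspecific binding defined with […] bremazocine. Six or more concentrations, each in triplicate; IC50 by probit analysis.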

[5] = system: Mus musculus; experiment: The compound was evaluated for the analgesic activity by tail-flick test after subcutaneous administration of compound in mouse; value ranges from 0.54-0.83; format: functional; conditions: sc
[6] = system: Mus musculus; experiment: The compound was evaluated for the analgesic activity by tail-flick test after icv administration of compound in mouse; value ranges from 1.35-3.36; format: functional
[7] = system: Mus musculus; experiment: Relative potency was determined for the compound with respect to morphine activity (1) after icv administration; format: functional
[8] = system: Mus musculus; experiment: The compound was evaluated for the analgesic activity by tail-flick test after subcutaneous administration of compound in mouse; value ranges from 2.64-10.0; format: functional; conditions: sc
[9] = system: Mus musculus; experiment: Relative potency was determined for the compound with respect to morphine activity (1) after subcutaneous administration; format: functional
[10] = target: Mu-type opioid receptor (Cavia porcellus) (UniProt P97266); experiment: Relative potency with respect to morphine was evaluated for mu-receptor of guinea pig brain
Chain of Mu-type opioid receptor (Cavia porcellus) (P97266 whole entry): as above

[11] = system: Mus musculus; experiment: The compound was evaluated for the analgesic activity by tail-flick test after icv administration of compound in mouse; value ranges from 27-40.8; format: functional
[12] = system: Mus musculus; experiment: The compound was evaluated for the analgesic activity by tail-flick test after icv administration of compound in mouse; value ranges from 11.8-23; format: functional
[13] = system: Mus musculus; experiment: The compound was evaluated for the analgesic activity by tail-flick test after subcutaneous administration of compound in mouse; value ranges from 1.40-4.89; format: functional; conditions: sc
[14] = system: Mus musculus; experiment: The compound was evaluated for the analgesic activity by tail-flick test after icv administration of compound in mouse; value ranges from 5.5-16.3; format: functional
[15] = system: Mus musculus; experiment: The compound was evaluated for the analgesic activity by tail-flick test after subcutaneous administration of compound in mouse; value ranges from 2.60-17.0; format: functional; conditions: sc
[16] = system: Mus musculus; experiment: The compound was evaluated for the analgesic activity by tail-flick test after subcutaneous administration of compound in mouse; value ranges from 2.51-17.4; format: functional; conditions: sc
[17] = system: Mus musculus; experiment: The compound was evaluated for the analgesic activity by tail-flick test after icv administration of compound in mouse; value ranges from 34-72; format: functional
[18] = system: Mus musculus; experiment: The compound was evaluated for the analgesic activity by tail-flick test after subcutaneous administration of compound in mouse; value ranges from 26.7-99.1; format: functional; conditions: sc
[19] = system: Mus musculus; experiment: The compound was evaluated for the analgesic activity by tail-flick test after icv administration of compound in mouse; value ranges from 46.4-120; format: functional
[20] = system: Mus musculus; experiment: The compound was evaluated for the analgesic activity by tail-flick test after icv administration of compound in mouse; value ranges from 6.6-27.1; format: functional
How it was run: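 Swiss-Webster mice (23-25 g), tail immersed in 55 °C water, reaction time read before and at various times after icv dosing in saline (4 µL); 10 s cutoff. % analgesia = [(T − T0)/(10 − T0)] × 100. At least four doses, at least eight mice per dose; ED50 estimated at time of peak activity. Opioid specificity checked by naloxone pretreatment (0.5-1 mg/kg sc).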

[21] = system: Mus musculus; experiment: The compound was evaluated for the analgesic activity by tail-flick test after subcutaneous administration of compound in mouse; value ranges from 0.28-0.80; format: functional; conditions: sc
[22] = system: Mus musculus; experiment: The compound was evaluated for the analgesic activity by tail-flick test after icv administration of compound in mouse; value ranges from 2.8-12.6; format: functional
[23] = system: Mus musculus; experiment: The compound was evaluated for the analgesic activity by tail-flick test after icv administration of compound in mouse; value ranges from 14.8-58; format: functional
[24] = system: Mus musculus; experiment: The compound was evaluated for the analgesic activity by tail-flick test after subcutaneous administration of compound in mouse; value ranges from 3.48-14.95; format: functional; conditions: sc
[25] = system: Mus musculus; experiment: The compound was evaluated for the analgesic activity by tail-flick test after icv administration of compound in mouse; value ranges from […]-[…]; format: functional
[26] = system: Mus musculus; experiment: The compound was evaluated for the analgesic activity by tail-flick test after subcutaneous administration of compound in mouse; value ranges from 0.48-1.51; format: functional; conditions: sc
[27] = system: Mus musculus; experiment: The compound was evaluated for the analgesic activity by tail-flick test after icv administration of compound in mouse; value ranges from 31-85; format: functional
[28] = system: Mus musculus; experiment: The compound was evaluated for the analgesic activity by tail-flick test after subcutaneous administration of compound in mouse; value ranges from 2.92-8.75; format: functional; conditions: sc
[29] = system: Mus musculus; experiment: The compound was evaluated for the analgesic activity by tail-flick test after icv administration of compound in mouse; value ranges from 2550-4200; format: functional
[30] = organism: Mus musculus; experiment: animal or person; conditions: Tail, sc
[31] = system: Mus musculus; experiment: The compound was evaluated for the analgesic activity by tail-flick test after icv administration of compound in mouse; value ranges from 6.1-11.4; format: functional
[32] = system: Mus musculus; experiment: The compound was evaluated for the analgesic activity by tail-flick test after subcutaneous administration of compound in mouse; value ranges from 0.21-1.06; format: functional; conditions: sc
[33] = system: Mus musculus; experiment: The compound was evaluated for the analgesic activity by tail-flick test after subcutaneous administration of compound in mouse; value ranges from 0.31-1.09; format: functional; conditions: sc
[34] = system: Mus musculus; experiment: The compound was evaluated for the analgesic activity by tail-flick test after icv administration of compound in mouse; value ranges from 0.51-9.7; format: functional

SMILES	pIC50 [1]	pIC50 [4]	Relative potency [7]	Relative potency [9]	Relative potency [10]	further results
C[S+]([O-])CC[C@H](NC(=O)[C@@H](N)Cc1ccc(O)cc1)C(=O)N[C@@H](Cc1ccccc1)C(=O)NCC(=O)O (stereo not given in full) (H-Y[Met(O)]FG-OH)	< 5.00	7.21	–	–	–	ED50 [2]: 4.64 µmol/kg; ED50 [3]: 20.5 pmol/mouse
C[S+]([O-])CC[C@H](NC(=O)[C@@H](N)Cc1ccc(O)cc1)C(=O)N[C@@H](Cc1ccccc1)C(=O)NCC(N)=O (stereo not given in full) (H-Y[Met(O)]FG-NH2)	< 5.00	8.20	–	–	–	ED50 [5]: 0.66 µmol/kg; ED50 [6]: 2.01 pmol/mouse
CC(NC(=O)[C@H](Cc1ccccc1)NC(=O)[C@H](CC[S+](C)[O-])NC(=O)[C@@H](N)Cc1ccc(O)cc1)C(N)=O (stereo not given in full) (H-Y[Met(O)]F[ξA]-NH2)	< 5.00	7.77	93	2.5	0.24	ED50 [8]: 4.38 µmol/kg; ED50 [11]: 33 pmol/mouse
COC(=O)CNC(=O)[C@H](Cc1ccccc1)NC(=O)[C@H](CC[S+](C)[O-])NC(=O)[C@H](Cc1ccc(O)cc1)N=C(N)N (stereo not given in full)	< 5.00	7.63	–	–	–	ED50 [12]: 15.5 pmol/mouse; ED50 [13]: 2.39 µmol/kg
COC(=O)CNC(=O)[C@H](Cc1ccccc1)NC(=O)[C@H](CC[S+](C)[O-])NC(=O)[C@@H](N)Cc1ccc(O)cc1 (stereo not given in full) (H-Y[Met(O)]FG-OMe)	< 5.00	8.30	–	–	–	ED50 [14]: 10 pmol/mouse; ED50 [15]: 4.21 µmol/kg
CN(CC(=O)O)C(=O)[C@H](Cc1ccccc1)NC(=O)[C@H](CC[S+](C)[O-])NC(=O)[C@@H](N)Cc1ccc(O)cc1 (stereo not given in full) (H-Y[Met(O)]F[Sar]-OH)	< 5.00	7.11	67	2.3	0.05	ED50 [16]: 4.63 µmol/kg; ED50 [17]: 45.8 pmol/mouse
C[C@@H](NC(=O)[C@@H](N)Cc1ccc(O)cc1)C(=O)N[C@@H](Cc1ccccc1)C(=O)NCC(N)=O (H-Y[dA]FG-NH2) [listing 1 of 2 here]	–	–	45	0.2	–	ED50 [18]: 60.3 µmol/kg; ED50 [19]: 68.8 pmol/mouse
C[C@@H](NC(=O)[C@@H](N)Cc1ccc(O)cc1)C(=O)N[C@@H](Cc1ccccc1)C(=O)NCC(N)=O (H-Y[dA]FG-NH2) [listing 2 of 2 here]	< 5.00	7.44	–	–	–	–
C[C@@H](NC(=O)[C@@H](N)Cc1ccc(O)cc1)C(=O)N[C@@H](Cc1ccccc1)C(=O)NCC(=O)N[C@@H](Cc1ccc(O)cc1)C(=O)N1CCC[C@H]1C(=O)N[C@@H](CO)C(N)=O [DERMORPHIN]	< 5.00	8.24	–	–	–	ED50 [20]: 11.4 pmol/mouse
CN(CC(N)=O)C(=O)[C@H](Cc1ccccc1)NC(=O)[C@H](CC[S+](C)[O-])NC(=O)[C@@H](N)Cc1ccc(O)cc1 (stereo not given in full) (H-Y[Met(O)]F[Sar]-NH2)	< 5.00	8.22	561	22.5	0.67	ED50 [21]: 0.48 µmol/kg; ED50 [22]: 5.5 pmol/mouse
C[C@H](NC(=O)[C@@H](N)Cc1ccc(O)cc1)C(=O)N[C@@H](Cc1ccccc1)C(=O)NCC(N)=O (H-YAFG-NH2)	–	–	–	–	0.11	–
COC(=O)C(C)NC(=O)[C@H](Cc1ccccc1)NC(=O)[C@H](CC[S+](C)[O-])NC(=O)[C@@H](N)Cc1ccc(O)cc1 (stereo not given in full) (H-Y[Met(O)]F[ξA]-OMe)	< 5.00	8.05	–	–	–	ED50 [23]: 18.2 pmol/mouse; ED50 [24]: 5.16 µmol/kg
COC(=O)CN(C)C(=O)[C@H](Cc1ccccc1)NC(=O)[C@H](CC[S+](C)[O-])NC(=O)[C@H](Cc1ccc(O)cc1)N=C(N)N (stereo not given in full)	< 5.00	7.64	81	14.4	0.17	ED50 [25]: 38.1 pmol/mouse; ED50 [26]: 0.75 µmol/kg
COC(=O)CN(C)C(=O)[C@H](Cc1ccccc1)NC(=O)[C@H](CC[S+](C)[O-])NC(=O)[C@@H](N)Cc1ccc(O)cc1 (stereo not given in full) (H-Y[Met(O)]F[Sar]-OMe)	< 5.00	8.22	64	2.7	0.67	ED50 [27]: 47.9 pmol/mouse; ED50 [28]: 4.05 µmol/kg
CN1CC[C@]23c4c5ccc(O)c4O[C@H]2[C@@H](O)C=C[C@H]3[C@H]1C5 [MORPHINE]	–	–	–	–	–	ED50 [29]: 3090 pmol/mouse; ED50 [30]: 10.8 µmol/kg
CC(NC(=O)[C@H](Cc1ccccc1)NC(=O)[C@H](CC[S+](C)[O-])NC(=O)[C@@H](N)Cc1ccc(O)cc1)C(=O)O (stereo not given in full) (H-Y[Met(O)]F[ξA]-OH)	< 5.00	6.92	–	–	–	ED50 [31]: 8.4 pmol/mouse; ED50 [32]: 0.36 µmol/kg
C[S+]([O-])CC[C@H](NC(=O)[C@H](Cc1ccc(O)cc1)N=C(N)N)C(=O)N[C@@H](Cc1ccccc1)C(=O)NCC(N)=O (stereo not given in full)	< 5.00	8.30	–	–	–	ED50 [33]: 0.53 µmol/kg; ED50 [34]: 2 pmol/mouse
